Sampled rows, rich in hits. Any-hit rate of the full collection: about 1.4%.
CAL PDZ FP-1: blocks peptide binding to human CAL PDZ domain; purified CAL PDZ, TMR-peptide fluorescence polarization, 1 h; inhibition, % at 20 µM; Q9HD26; 0.02% of 330,000 active; AID 504414;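 active = highest replicate inhibition of at least 40%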;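 also: plate controls were DMSO neutral control wells for no effect and unlabeled competitor peptide control wells for full effect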
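Test system: purified CerCALP PDZ construct; Compound dosing: one concentration, 20 µM compound; Also added: TMR-labelled reporter peptide T*-PRC34 bound in PDZ groove; Read-out: inhibition from polarization loss; Controls: unlabelled peptide and DMSO controls; Signal: FP readout, S and P plane fluorescence; Incubation: 1 h at RT.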
TbMetRS inhib: Trypanosoma brucei MetRS inhibition; inhibition, % at 11.9 µM; AID 624268; purified T. brucei MetRS, ATP depletion, Kinase-Glo luminescence; 0.4% of 360,000 active;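 active = inhibition above a per-plate cutoff of the control wells' mean inhibition plus 3 SD, cut at about 5.5% in these data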;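 also: 0% = DMSO wells median and 100% = median of wells with control inhibitor compound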
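Material – parasite MetRS enzyme · Medium – HEPES-MgCl2-KCl buffer plus DTT, spermine, BSA, pyrophosphatase · Reagent – ATP, methionine and E. coli bulk tRNA substrates · Times – 15 min enzyme-compound preincubation, 2 h reaction, 10 min detection, 25 °C · Measured by – luminescence of leftover ATP · Evaluation – percent inhibition relative to median high and low control wells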
CDK5 inh: blocks human CDK5/p35 kinase activity. Recombinant CDK5/p35, ADP-Glo luminescence, 60 min. Q00535+Q15078. inhibition, % at 10 µM. 0.01% of 330,000 active;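 active = highest replicate inhibition of at least 50% and at least 75% of replicates reaching 50%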;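 also: plate controls were DMSO neutral control for no effect and GW8510 at 10 µM for full effect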
Target sequence (Q00535 whole entry, looked up): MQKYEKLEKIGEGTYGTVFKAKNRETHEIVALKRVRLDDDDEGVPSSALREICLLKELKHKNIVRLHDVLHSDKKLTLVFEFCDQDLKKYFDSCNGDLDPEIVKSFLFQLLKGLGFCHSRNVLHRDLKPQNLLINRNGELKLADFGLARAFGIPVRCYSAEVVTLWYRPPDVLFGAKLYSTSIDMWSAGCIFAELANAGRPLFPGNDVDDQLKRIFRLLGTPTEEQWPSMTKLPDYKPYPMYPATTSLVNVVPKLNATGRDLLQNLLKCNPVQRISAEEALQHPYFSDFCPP
Target sequence (Q15078 whole entry, looked up): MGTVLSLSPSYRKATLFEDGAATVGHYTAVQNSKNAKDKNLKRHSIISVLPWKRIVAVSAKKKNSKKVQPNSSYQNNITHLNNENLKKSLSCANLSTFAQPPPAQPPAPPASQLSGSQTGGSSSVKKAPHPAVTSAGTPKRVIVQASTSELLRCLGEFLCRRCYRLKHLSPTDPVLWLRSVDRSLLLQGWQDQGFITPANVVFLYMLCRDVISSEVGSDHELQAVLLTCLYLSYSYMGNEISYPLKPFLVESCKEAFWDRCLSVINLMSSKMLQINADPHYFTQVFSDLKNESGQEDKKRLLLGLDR
DYRK1A inh: blocks rat Dyrk1A kinase activity | ADP-Glo luminescence, NFATc1 peptide | 0.43% of 310,000 active | Q63470 | inhibition, % at 12.5 µM; in the data active = inhibition above about 50%;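 also: plate controls were vehicle with enzyme for no effect and no enzyme for full effect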
PvdQ acylase: P. aeruginosa PvdQ acylase inhibition; purified PvdQ acylase, fluorescence plate reader; inhibition, % at 10 µM; 0.063% of 340,000 active; AID 488965; in the data active = inhibition above about 30%, passing the limit was not always enough;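 also: 0% = vehicle neutral wells and 100% = reference inhibitor wells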
CAL PDZ FP-2: inhibitors of human CAL PDZ peptide binding; purified CAL PDZ, TMR-peptide fluorescence polarization, 1 h; inhibition, % at 24.9 µM; 0.92% of 300,000 active; Q9HD26;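 active = mean inhibition of at least 30% with at least half of replicates also reaching 30%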;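 also: 0% = DMSO neutral control and 100% = excess unlabeled competitor peptide PRC23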
ADP-Glo artifact: counter-screen for Dyrk1A inhibitors: ADP-Glo luciferase artifacts | ADP-Glo luciferase artifact assay, no Dyrk1A, luminescence | shares compounds with DYRK1A inh | AID 588348 | AC50, µM (doses to about 12 µM), for the others: top-dose activity change, negative = inhibition | 1,300 tested, under 10 active;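 active = fitted half-maximal dose AC50 no more than ten times the top valid tested dose, with luminescence dropping as dose rises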
* hit, by the source's call; ! = not confirmed by another sample.

What do the screens show for `CC1(C(=O)Nc2cccc3ccccc23)CCN1C(=O)Cc1ccc(Cl)cc1Cl` (stereo unspecified)?
TbMetRS inhib: 0

What do the screens show for `COc1ccc2nc(-n3c(O)c(C4=c5ccccc5=NC4=O)[nH]c3=S)sc2c1`?
CAL PDZ FP-1: -2; TbMetRS inhib: -1; CDK5 inh: 2; DYRK1A inh: 63*; PvdQ acylase: 21; CAL PDZ FP-2: 2; ADP-Glo artifact: 8%

What do the screens show for `CC12CCC(O)CC1=CCC1C2CCC2(C)C3=NN=CC3CC12` (stereo unspecified)?
CAL PDZ FP-1: -2; TbMetRS inhib: 0; CDK5 inh: 0; DYRK1A inh: 1; PvdQ acylase: -8; CAL PDZ FP-2: -2

What do the screens show for `CC(C)Cc1nnc(NC(=O)c2ccc(-n3cncn3)c([N+](=O)[O-])c2)s1`?
TbMetRS inhib: 1

What do the screens show for `COc1ccc2cc3cc(C(=O)NCCCN4CCOCC4)oc3nc2c1`?
CAL PDZ FP-1: -2; TbMetRS inhib: -1; CDK5 inh: 0; DYRK1A inh: 58*; PvdQ acylase: -12; CAL PDZ FP-2: 1; ADP-Glo artifact: 9%

How did CCCCN(CCCC)C(=O)/C=C/c1cccc([N+](=O)[O-])c1 do in these assays?
CAL PDZ FP-1: 0; TbMetRS inhib: -1; CDK5 inh: 1; DYRK1A inh: 6; PvdQ acylase: -16; CAL PDZ FP-2: 0

Results for O=C(CSc1nc2ccccc2[nH]1)Nc1ccc2[nH]c(=O)[nH]c2c1 ?
CAL PDZ FP-1: 2; TbMetRS inhib: 0; CDK5 inh: 2; DYRK1A inh: 2; PvdQ acylase: -14; CAL PDZ FP-2: 1

What do the screens show for `COc1ccc(N/N=C(\C#N)C(=N)N2CCCCC2)cc1`?
CAL PDZ FP-1: -1; TbMetRS inhib: 0; CDK5 inh: 1; DYRK1A inh: 27; PvdQ acylase: -16; CAL PDZ FP-2: 49*

Results for Nc1c(C(=O)NCc2ccccc2)nnn1Cc1ccccc1 ?
CAL PDZ FP-1: -1; TbMetRS inhib: -1; CDK5 inh: 0; DYRK1A inh: 60*; PvdQ acylase: -4; ADP-Glo artifact: 10%

What do the screens show for `O=C(NNC(=O)c1n[nH]c(=O)c2ccccc12)c1ccc(Br)cc1`?
CAL PDZ FP-1: -1; TbMetRS inhib: 0; CDK5 inh: -4; DYRK1A inh: -2; PvdQ acylase: -9; CAL PDZ FP-2: 109*

What do the screens show for `C=C(C)[C@@H](O)COc1c2ccoc2cc2oc(=O)ccc12`?
CAL PDZ FP-1: -1; TbMetRS inhib: 0; CDK5 inh: 1; DYRK1A inh: 59*; PvdQ acylase: -8; CAL PDZ FP-2: 2; ADP-Glo artifact: 8%

What do the screens show for `CCN(CC)C(=O)c1cccc(-c2csc(C(C)(O)c3ccncc3)n2)c1` (stereo unspecified)?
TbMetRS inhib: 0

What do the screens show for `CN(CC(=O)Nc1ccc(F)cc1)C(=O)CSc1nc2ncc(Cl)cc2[nH]1`?
CAL PDZ FP-1: -2; TbMetRS inhib: 0; CDK5 inh: 0; DYRK1A inh: -5; PvdQ acylase: -21; CAL PDZ FP-2: -1

How did COc1cccc(/C=N/NC(=O)c2cnccn2)c1O do in these assays?
CAL PDZ FP-1: -2; TbMetRS inhib: 0; CDK5 inh: 1; DYRK1A inh: -8; PvdQ acylase: -10; CAL PDZ FP-2: 90*

How did COCCOC(=O)C1=C(C)NC2=C(C(=O)CC(C)(C)C2)C1c1cccnc1 (stereo unspecified) do in these assays?
CAL PDZ FP-1: -1; TbMetRS inhib: 0; CDK5 inh: 1; DYRK1A inh: -6; PvdQ acylase: 2; CAL PDZ FP-2: -3

What do the screens show for `COc1ccc(NC(=O)Oc2cc(C)ccc2C(C)C)cc1`?
CAL PDZ FP-1: -1; TbMetRS inhib: -1; CDK5 inh: -1; DYRK1A inh: -4; PvdQ acylase: -12; CAL PDZ FP-2: 89*

Results for CCCNC(=O)c1ccccc1NS(=O)(=O)c1ccc2c(c1)OCCO2 ?
CAL PDZ FP-1: -2; TbMetRS inhib: 1; CDK5 inh: -2; DYRK1A inh: -3; PvdQ acylase: -15; CAL PDZ FP-2: 69*

How did Nc1nc(N)nc(-c2ccc(Cl)c(Cl)c2)n1 do in these assays?
CAL PDZ FP-1: -1; TbMetRS inhib: 0; CDK5 inh: 4; DYRK1A inh: 84*; PvdQ acylase: -2; CAL PDZ FP-2: -6; ADP-Glo artifact: 7%

How did Cc1ccc(C(=O)Sc2cccccc2=O)cc1 do in these assays?
CAL PDZ FP-1: 0; TbMetRS inhib: -1; CDK5 inh: 0; DYRK1A inh: 4; PvdQ acylase: 1; CAL PDZ FP-2: 13

How did CC(C)CCNC(=O)c1ccccc1NC(=O)C1=CSCCO1 do in these assays?
CAL PDZ FP-1: -3; TbMetRS inhib: 0; CDK5 inh: -3; DYRK1A inh: 0; PvdQ acylase: -12; CAL PDZ FP-2: -2

How did CCCCN(CC)CCCNC(=O)c1cc2cc3ccc(OC)cc3nc2o1 do in these assays?
CAL PDZ FP-1: -6; TbMetRS inhib: 0; CDK5 inh: -2; DYRK1A inh: 50*; PvdQ acylase: -23; CAL PDZ FP-2: -4; ADP-Glo artifact: 9%

How did O=C(c1cccc(F)c1)N1CCN(S(=O)(=O)c2ccccc2)CC1 do in these assays?
CAL PDZ FP-1: -4; TbMetRS inhib: 0; CDK5 inh: -1; DYRK1A inh: 8; PvdQ acylase: -18; CAL PDZ FP-2: -36

What do the screens show for `Cc1cc(NCCCn2ccnc2)n2ncc(-c3ccc(Cl)cc3)c2n1`?
CAL PDZ FP-1: -2; TbMetRS inhib: -1; CDK5 inh: 1; DYRK1A inh: 56*; PvdQ acylase: 0; ADP-Glo artifact: 10%

What do the screens show for `CC(C)CSCC1OC(n2cnc3c(N)nccc32)C(O)C1O` (stereo unspecified)?
TbMetRS inhib: 0

How did C[N+](C)(C)CCN1CCc2ccccc21 do in these assays?
TbMetRS inhib: 0

High-throughput results: PubChem, several laboratories
